RGS4 inh – RGS4 inhibitors, primary screen, cell-based, HEK293 M3R inducible RGS4, calcium flux. Fluo-4 calcium flux; hits give high values; triggered by carbachol at its EC20. B-score at 10 µM. hit rate 0.45% among 310,000. AID 463165, 2010;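 active means B-score, a plate-corrected calcium signal, over three deviations above library mean, with baseline fluorescence within five deviations of library mean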;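 further: RGS4 expression induced by doxycycline in cells with stable M3 receptor; B-score is computed from the integrated fluorescence ratio over baseline after carbachol; higher B-score means a larger calcium signal and so more RGS4 inhibition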
Target sequence (P49798 whole entry, looked up): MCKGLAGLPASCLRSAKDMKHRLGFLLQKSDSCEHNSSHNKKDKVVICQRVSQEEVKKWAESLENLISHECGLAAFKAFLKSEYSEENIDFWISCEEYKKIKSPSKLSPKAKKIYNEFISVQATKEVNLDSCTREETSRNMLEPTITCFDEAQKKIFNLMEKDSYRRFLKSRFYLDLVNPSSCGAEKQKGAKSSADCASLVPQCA
MrgX1 ag – agonists of human MrgX1 receptor, primary screen, HEK293 cells, Fluo-4 calcium flux; Mas-related G-protein coupled receptor member X1 (Homo sapiens), Q96LB2; Fluo-4 calcium fluorescence, agonist mode; hits give high values; B-score at 10 µM; hit rate 0.44% among 310,000; AID 588627, 2011;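 active means calcium response B-score plate-corrected fluorescence ratio at least 3 library SD, with starting fluorescence B-score inside 5 SD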
Target sequence (Q96LB2 whole entry, looked up): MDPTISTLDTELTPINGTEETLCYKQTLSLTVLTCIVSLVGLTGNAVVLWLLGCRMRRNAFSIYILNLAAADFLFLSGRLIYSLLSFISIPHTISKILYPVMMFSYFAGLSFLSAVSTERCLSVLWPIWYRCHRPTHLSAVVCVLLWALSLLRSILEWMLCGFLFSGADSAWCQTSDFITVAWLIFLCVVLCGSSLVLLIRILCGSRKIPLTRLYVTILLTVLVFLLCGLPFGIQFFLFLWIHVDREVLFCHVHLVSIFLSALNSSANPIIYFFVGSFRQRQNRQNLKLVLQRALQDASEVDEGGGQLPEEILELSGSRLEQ
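Assay system: stable human MrgX1 HEK293 cell line. Quantity: 15,000 cells per well. Schedule: cells plated overnight, dye loaded 0.5 h 37 °C, 0.5 h room temperature. Detection: Fluo-4 NW calcium-flux fluorescence, kinetic read. Read-out basis: peak-minus-minimum fluorescence over baseline, converted to B scores. Control set: positive and negative control wells on each plate.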
Hep lipid drop – inhibitors of hepatocyte lipid droplet formation, primary screen, imaging, high-throughput imaging, BODIPY stain; AML12 mouse hepatocytes, oleate lipid droplets; inhibition, % at 6.5 µM; hit rate 0.4% among 240,000;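 active means lipid droplet intensity inhibited by at least 50%, with more than 500 cells counted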
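Technique: fluorescence imaging, 20x objective, two fields per well / Assay system: AML12 hepatocytes (mouse) / Measure: % inhibition of lipid droplet signal / Doses: 6.5 µM single-point dosing / Incubation: overnight exposure / Reagent: 100 µM oleic acid challenge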
MrgX1 antag – antagonists of human MrgX1 receptor, primary screen, HEK293 cells, Fluo-4 calcium flux | Mas-related G-protein coupled receptor member X1 (Homo sapiens), Q96LB2 | BAM8-22 antagonism; hits give low values | B-score at 10 µM | hit rate 1.3% among 310,000;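 active means calcium-response B-score plate-corrected more than 3 library SD below zero, starting fluorescence within 5 deviations, no agonist response on first addition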;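 further: peak minus trough fluorescence over baseline after final BAM8-22 challenge near maximal dose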
RGS4 pot – RGS4 potentiators or activators, primary screen, cell-based, HEK293 M3R inducible RGS4, calcium flux; carbachol calcium flux Fluo4; hits give low values; B-score at 10 µM; hit rate 0.92% among 310,000; AID 463111, 2010;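 active means B-score of the integrated calcium signal more than 4 SD below the library mean, with starting fluorescence not abnormally high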;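 further: negative B-score means reduced calcium response which marks RGS4 activation or potentiation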
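Detection: kinetic calcium fluorescence imaging with Fluo4-AM dye, 2 µM / Material: HEK293 cells with stable M3R and inducible RGS4 / Schedule: recording 10 s baseline at 1 Hz, 100 s post-agonist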
MrgX1 PAM – positive allosteric modulators of MrgX1, primary screen, HEK293 cells, Fluo-4 calcium flux. AID 588675, 2011. B-score at 10 µM. hit rate 0.63% among 310,000. FDSS; hits give high values;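 active means plate-corrected calcium response at least 3 library SD above typical, normal starting fluorescence, not activating the receptor alone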;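 further: compound read alongside a low EC10 to EC30 dose of BAM8-22 agonist; peak minus trough fluorescence over baseline measured at the second addition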
Hep lipid conf – hepatocyte lipid droplet accumulation inhibitors, confirmation, imaging, AML12 mouse hepatocytes, single concentration, high-content; shares compounds with Hep lipid drop; BODIPY lipid droplet imaging; droplets induced with 100 µM oleic acid; inhibition, % at 5.2 µM; hit rate 65% among 870; AID 463183, 2010;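 active means inhibition of lipid droplet metric at least 50%, with more than 300 cells in each of four replicates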;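 further: plate controls were DMSO with oleic acid for no effect and 5 µM Triacsin-C for full effect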
AML12 tox img – AML12 hepatocyte cytotoxicity, counter-screen for hepatic lipid droplet formation project, imaging, DAPI nuclear morphology imaging; shares compounds with Hep lipid drop; AML12 mouse hepatocytes; hits give high values; cells fed 100 µM oleate overnight; z-score at 5 µM; hit rate 3% among 870; AID 463200, 2010; in the data active means z-score above about 6.3;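 further: compound exposure lasted overnight at 37 °C before fixation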
AML12 tox ATP – AML12 hepatocyte cytotoxicity, confirmation, cytotoxicity control for hepatic lipid droplet formation project, cell-based, single concentration. 530 tested, under 10 active. AID 463219, 2010. shares compounds with Hep lipid drop. AML12 mouse hepatocyte viability, ATP luminescence; cells loaded with 100 µM oleic acid. cytotoxicity, % at 50 µM;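 active means cytotoxicity above 50% in each of four replicates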;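 further: compound exposure lasted overnight at 37 °C before the ATP read; 0% = DMSO-treated cells and 100% = wells with no cells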
Numbers without * were called inactive; i = inactive; x = no result shown; ! = a repeat was not active. Shown are actives, neighbours in structure and some others; about 3.8% of the full set was active somewhere.

SMILES | RGS4 inh | MrgX1 ag | Hep lipid drop | MrgX1 antag | RGS4 pot | MrgX1 PAM | Hep lipid conf | AML12 tox img | AML12 tox ATP
CCCN(CC(=O)Nc1ccc(F)c(F)c1F)C(=O)CCc1nc2ccccc2c(=O)[nH]1 | i | i | x | i | i | i | x | x | x
COc1ccc(CC(=O)OCC(=O)N2N=C(c3ccccc3)CC2c2ccc(OC)cc2)cc1 (configuration not stated) | i | i | 82* | i | i | i | 107* | -0.45 | x
Cc1cc(Cl)ccc1OC(C)C(=O)Nc1ccc(C(=O)Nc2ccccc2C(=O)O)cc1 (configuration not stated) | i | i | 7 | i | i | i | x | x | x
Cc1onc(-c2ccccc2)c1C(=O)NNC(=O)c1ccccc1O | i | i | x | i | i | i | x | x | x
Cc1nn(C)c(Oc2cccc(Cl)c2)c1C#N | i | i | 2 | i | i | i | x | x | x
COc1ccccc1NC(=O)C1CCN(C(=O)NCc2ccccc2)CC1 | i | i | 51* | i | i | i | 80* | -0.54 | 3
Cc1ccccc1OCc1nnc(SCC(=O)Nc2ccc(N3CCOCC3)cc2)n1C | i | i | -3 | i | i | i | x | x | x
O=C1C(NS(=O)(=O)c2ccc(Br)cc2)=C(N2CCCCC2)C(=O)c2ccccc21 | i | i | 19 | i | i | i | x | x | x
Cc1cccc(Nc2nc(N)c([N+](=O)[O-])c(N3CCCC(C)C3)n2)c1 (configuration not stated) | i | i | 62* | i | i | i | 91* | 1.5 | 74*
CCOc1ccc(CCNC(=O)CSc2cc(=O)n(CC)c3ccccc23)cc1OCC | i | i | 93* | i | i | i | 105* | -0.19 | 14
CN(C)CC[C@@H](c1ccc(Br)cc1)c1ccccn1 | i | i | x | i | i | i | x | x | x
COc1cc(/C=C\C(=O)OCn2nnc3ccccc3c2=O)cc(OC)c1OC | i | i | 57* | i | i | i | 25 | -0.6 | x
Cc1cc2c(cc1S(=O)(=O)Nc1cccc(C)c1C)n(C)c(=O)c(=O)n2C | i | i | 54* | i | i | i | 66 | -0.54 | x
C=CCN1C(=O)/C(=C\C=C2\N(C)c3ccccc3C2(C)C)SC1=S | i | 31* | 91* | i | i | i | 107* | -0.34 | 10
COc1ccc(N=C2C(=Nc3ccc(OC)cc3)N(c3ccc(N(C)C)cc3)C(=S)N2c2ccc(OC)cc2)cc1 | i | i | 65* | i | i | i | 15 | 1.8 | x
CCOc1ccc(OCCCC(=O)NCCc2ccc(OC)cc2)cc1 | i | i | -2 | i | i | i | x | x | x
CSc1nc2ccccc2n1CC(=O)Nc1c(C)cccc1C | i | i | 55* | i | i | i | 50 | 0.047 | x
COc1nccnc1NS(=O)(=O)c1ccc(NCc2cc(Br)ccc2O)cc1 | i | i | 64* | i | i | i | 15 | -0.0013 | x
CC(=O)c1cc(OC(=O)c2ccncc2)ccc1OC(=O)c1ccncc1 | i | i | -5 | i | i | i | x | x | x
C/C(=N\N=C(/N)c1nonc1N)c1ccc2c(c1)OCO2 | i | i | 66* | i | i | i | 27 | 0.38 | x
CC(C)c1ccc(NC(=O)CSc2nc3ccccc3nc2N2CCCC2)cc1 | i | i | 70* | i | i | i | 105* | 0.32 | 6
O=C(O)CCc1nc2cc(C(F)(F)F)ccc2n(Cc2ccccc2)c1=O | i | i | -3 | i | i | i | x | x | x
O=C(NCc1ccco1)c1ccc(Cn2c(=O)c3ccccc3n(Cc3ccc(Cl)cc3)c2=O)cc1 | i | i | 56* | i | i | i | 48 | -0.48 | x
CCC(=O)Nc1c2c(nn1-c1ccc(C)cc1)CS(=O)(=O)C2 | i | i | 57* | i | i | i | 35 | 0.25 | x
Cc1cc(C)n(-c2nc(N(c3ccccc3)c3ccccc3)nc(-n3nc(C)cc3C)n2)n1 | i | i | 57* | i | i | i | 69* | 4.8 | 93*
SMILES | RGS4 inh | MrgX1 ag | Hep lipid drop | MrgX1 antag | RGS4 pot | MrgX1 PAM | Hep lipid conf | AML12 tox img | AML12 tox ATP
Cc1cccc(NC(=O)C2NC(=O)CC2c2ccccc2)c1C (configuration not stated) | i | i | x | i | i | i | x | x | x
COc1ccc(NC(C)=O)cc1NC(=O)c1ccc(C#N)cc1 | i | i | 41 | i | i | i | x | x | x
CCCN(CCC)C(=O)c1cc2c(=O)n3cccc(C)c3nc2s1 | i | i | 5 | i | i | i | x | x | x
O=[N+]([O-])c1ccc(-[n+]2nc(-c3ccccc3)nn2-c2ccccc2)cc1 | i | i | 87* | i | i | i | 115* | -0.74 | 12
CCOc1ccc(C(=O)CCC(=O)NCC(=O)OCc2ccccc2)cc1OCC | i | i | 93* | i | i | i | 73* | -0.48 | 9
Cc1cc(C=O)c(O)cc1O | i | i | 51* | i | i | i | 27 | -0.29 | x
CC(C)n1c(O)c(N=NC(=O)C2COc3ccccc3O2)c2ccccc21 (configuration not stated) | i | i | 52* | i | i | i | -1 | -1.1 | x
Cn1ncc([N+](=O)[O-])c1C(=O)Nc1ccc(-c2nc3ccccc3o2)cc1 | i | i | 0 | i | i | i | x | x | x
COC(=O)c1cn(NC(=O)c2ccc([N+](=O)[O-])cc2Cl)c(=O)c2ccccc12 | i | i | 50* | i | i | i | 25 | 0.56 | x
CC(C)CCOc1ccc(C(=O)NCC(c2ccco2)N(C)C)cc1 (configuration not stated) | i | i | 54* | i | -7.5* | i | -3 | -0.15 | x
CCn1cc([N+](=O)[O-])c(C(=O)N2N=C(c3ccc4ccccc4c3)CC2c2cc(Br)ccc2O)n1 (configuration not stated) | i | i | 89* | i | i | i | 77* | -1.5 | 11

Source: PubChem
